# Screening results as filed in PubChem BioAssay.
# In the library only some 0.89% were active in any assay of this set; here they are far more common.
# MIN6 prolif-1: inducers of beta-cell replication in MIN6 cells; MIN6 cells proliferation, ATPlite luminescence, 48 h; cells starved in 0.2% serum; 100% = growth in 10% serum; proliferation, % at 10 µM; AID 2380; 0.29% of 330,000 active;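 active = compounds whose signal lies at least 3.5 SD above the mean of all wells on their plate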
# T cell HTS: T cell immune modulators affecting CD8 T cell-vesicle binding; 2C CD8+ T cell-vesicle binding, flow cytometry; hits give low values; response (vesicle binding), % at 7 µM; 0.068% of 330,000 active;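 active = response, share of CD8 T cells binding vesicles, and their 90th percentile fluorescence all below set limits, cut at about 80% in these data, passing the limit was not always enough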;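 also: values below 100% mean blocked vesicle binding to the CD8+ T cells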
#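 material = purified 2C TCR transgenic mouse naive CD8+ T cells | controls = Unloaded micro-vesicles (low), QL9 vesicles with 0.7% DMSO (high) | detection = cytometric PE anti-B7-1 and Alexa647 anti-CD8 signals after 1% paraformaldehyde fixation | incubation = binding step 1.5 h, 37 °C, antibody labelling 20 min, ice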
# NTR1 ag: activates human neurotensin receptor 1. NTR1-U2OS beta-arrestin-GFP spot imaging, agonist mode. P30989. activation, % at 20 µM. 0.17% of 330,000 active;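 active = activation at or above 40% of the spot to cytoplasm intensity ratio, with at least 20 cells analyzed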
# Target sequence (P30989 whole entry, looked up): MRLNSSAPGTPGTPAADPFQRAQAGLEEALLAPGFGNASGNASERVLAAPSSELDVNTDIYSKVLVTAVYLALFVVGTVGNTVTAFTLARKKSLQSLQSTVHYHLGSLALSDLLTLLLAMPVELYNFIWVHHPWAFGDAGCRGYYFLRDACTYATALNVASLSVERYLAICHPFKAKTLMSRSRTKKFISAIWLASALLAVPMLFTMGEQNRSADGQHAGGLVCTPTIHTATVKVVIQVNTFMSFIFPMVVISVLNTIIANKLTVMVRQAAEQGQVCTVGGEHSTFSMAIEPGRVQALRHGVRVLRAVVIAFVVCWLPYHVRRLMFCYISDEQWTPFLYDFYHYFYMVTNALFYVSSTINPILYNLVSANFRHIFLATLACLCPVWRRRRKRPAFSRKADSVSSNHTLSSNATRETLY
# Xi reactivation: activators of X-chromosome reactivation in mouse fibroblasts; XiGFP mouse fibroblasts, % GFP-positive cells imaging, 3 d; cells co-treated with 5-aza-dC sensitizer; scaled so ellipticine positive control = 100%; 0.055% of 360,000 active; activation, % at 7.58 µM;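 active = mean normalized replicate activation at least 10% and every replicate at or above 10%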
#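 assay system = SV40-immortalized XiGFP fibroblast cells, line 68-5-11 | buffer or medium = DMEM plus 5-aza-dC sensitizer | doses = single-point pinned compound dosing | times = 3-day compound exposure, then 15 min fixation at room temperature | benchmarks = positive control ellipticine, 6 µM final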
# V-ATPase pH: regulators of yeast V-ATPase proton transport; 0.37% of 350,000 active; S. cerevisiae, pHLuorin cytosolic pH fluorescence; response, % at 10 µM; in the data active = response mostly above about 7.3%, no sharp cut-off; inactive = mostly below about 5.4%; also: actives read high
# Arrestin-AP2 inh: inhibitors of human beta-arrestin and AP2 interaction. FITC-arrestin peptide / GST-AP2 beads, flow cytometry; AP2 beta2 appendage carries R879A mutation. inhibition, % at 10 µM. 0.31% of 340,000 active;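 active = inhibition above a set limit, near 3 SD of compounds lacking own fluorescence, cut at about 54% in these data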
#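 System: GST-AP2 R879A glutathione beads; medium: PBS, Tween 20 0.05%, BSA 0.1%; reagent: fluorescein-tagged arrestin peptide at 50 nM final; schedule: pre-incubation 12 min, peptide binding 1 h, room temperature; detection: flow cytometry, FL1 (488/535 nm); read-out: inhibition as reduced fluorescein signal on beads, percent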
# MIN6 prolif-2: confirmation of inducers of beta-cell replication in MIN6 cells | proliferation increase, % at 50 µM | 920 tested, under 10 active | shares compounds with MIN6 prolif-1 | AID 463095 | MIN6 beta-cell proliferation, ATPlite luminescence, 48 h; cells kept in 0.2% serum; scaled between 0.2% and 10% serum;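 active = proliferation increase above 40% at any of the four tested concentrations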
# A number is an active result; i = inactive; nt = no result given.
SMILES,MIN6 prolif-1,T cell HTS,NTR1 ag,Xi reactivation,V-ATPase pH,Arrestin-AP2 inh,MIN6 prolif-2
CC(C)CC#Cc1ccc([C@@H]2[C@@H](CO)N3C(=O)CN(S(C)(=O)=O)C[C@H]23)cc1,nt,nt,nt,i,nt,nt,nt
CNC[C@@H]1Oc2ccccc2CC(=O)N(C)C[C@H]1C,nt,nt,nt,i,nt,nt,nt
CN(C)CC(=O)Nc1ccc2c(c1)[C@H]1C[C@H](CC(=O)N3CCOCC3)O[C@H](CO)[C@H]1O2,nt,nt,nt,i,nt,nt,nt
O=C(NCc1ccccn1)C1CCCN(S(=O)(=O)c2ccc(Br)cc2)C1 (centres undefined),5.8,i,i,nt,i,i,i
COc1ccc(C2C(C(=O)c3ccc(C)o3)=C(O)C(=O)N2c2cc(C)on2)cc1OC (centres undefined),i,i,i,nt,i,i,nt
Cc1nc2ccccc2n1CC(=O)OCC(=O)NCc1ccccc1,i,i,i,i,i,i,nt
Oc1ccc(-c2cnc3ccccc3n2)cc1,i,i,i,i,i,i,nt
CCNC(=O)Nc1ccc2c(c1)C(=O)N(C)[C@@H]1CC[C@H](CC(=O)NCC3CC3)O[C@H]1CO2,nt,nt,nt,i,nt,nt,nt
Cc1ccc(C(=O)N/N=C/c2ccc(OC(=O)c3ccccc3Cl)cc2)cn1,i,i,i,i,i,i,nt
CC(C)C#Cc1cnc2c(c1)C(=O)N([C@@H](C)CO)C[C@H](C)[C@@H](CN(C)C(=O)Cc1ccccn1)O2,nt,nt,nt,i,nt,nt,nt
C[C@H]1CN([C@@H](C)CO)S(=O)(=O)c2ccc(-c3cccnc3)cc2O[C@@H]1CN(C)C(=O)C1CC1,nt,nt,nt,i,nt,nt,nt
CCN1CCN(c2sc(S(C)(=O)=O)nc2S(=O)(=O)c2ccc(C)cc2)CC1,16,i,i,i,i,i,i
CCCCC(=O)Nc1ccccc1C#N,5.8,i,i,i,i,i,i
COC(=O)c1cc(-c2ccc3c(c2)OCO3)nc2ccccc12,i,i,i,nt,i,i,nt
COc1ccc(-c2csc3ncnc(N4CCN(S(=O)(=O)c5ccc(C(C)=O)cc5)CC4)c23)cc1,i,i,i,i,17,i,nt
OCCNc1nc2nonc2nc1NCCO,i,i,i,i,i,i,nt
COCCNC(=O)CSc1ccc(C)cc1,i,i,i,nt,i,i,nt
COc1ccc(OC)c(NC(=O)c2ccccc2NS(=O)(=O)c2cccc3cccnc23)c1,5.4,i,i,nt,i,i,i
O=C(NCC12CC3CC(CC(C3)C1)C2)c1nn2cccnc2c1Cl,i,i,i,nt,29,i,nt
O=C(CCC(=O)c1cccs1)Nc1ccccc1F,i,i,i,nt,19,i,nt
Cc1ccc(CNCC(O)(c2ccccc2)c2ccc(Cl)cc2)cc1 (centres undefined),nt,nt,nt,i,i,i,nt
CCC(=O)N1N=C(c2cccs2)CC1c1ccc(C)cc1 (centres undefined),7.8,i,i,i,i,i,i
O=C(Nc1nnc(SCC(=O)N2CCCc3ccccc32)s1)c1cccc2ccccc12,i,i,i,i,i,i,nt
COCCn1c(=S)[nH]c2cc(C(=O)N3CCN(c4ccccc4OC)CC3)ccc2c1=O,i,i,i,nt,i,i,nt
CCC(=O)N1N=C(c2ccccc2)CC1c1ccc([N+](=O)[O-])cc1 (centres undefined),7.3,i,i,i,i,i,i
SMILES,MIN6 prolif-1,T cell HTS,NTR1 ag,Xi reactivation,V-ATPase pH,Arrestin-AP2 inh,MIN6 prolif-2
Cc1cc(-c2ccccc2)n2ncc(-c3ccccc3)c2n1,i,i,i,i,i,i,nt
COc1ccc(-c2nnc(-c3ccc(Br)o3)o2)cc1OC,7.2,i,i,nt,i,i,i
Clc1ccc(-c2cnc3ccccc3n2)cc1,5.4,i,i,i,i,i,i
CC(=O)Nc1ccc2c(c1)CC(=O)N(C)C[C@@H](C)[C@H](CN(C)C(=O)NC(C)C)O2,nt,nt,nt,i,nt,nt,nt
O=C(NCc1cccnc1)c1cccc(S(=O)(=O)N2CCOCC2)c1,i,i,i,nt,15,i,nt
CCC(C)N(C(=O)CSc1ncnc2sccc12)C1CCS(=O)(=O)C1 (centres undefined),14,i,i,i,i,i,i
CC(=O)N(C)C[C@H]1Oc2ccc(N(C)C)cc2CC(=O)N(C)C[C@@H]1C,nt,nt,nt,i,nt,nt,nt
COc1cccc(C(=O)/C=C2\NCCc3cc(OC)c(OC)cc32)c1,16,i,i,i,i,i,i
CCOC(=O)Cn1c(=NC(=O)c2ccc([N+](=O)[O-])s2)sc2ccccc21,i,i,i,18,i,i,nt
CCOC(=O)c1c(C)[nH]c(C)c1C(=O)COC(=O)c1cccc(S(=O)(=O)NC)c1,11,i,i,nt,i,i,i
Cc1ccc(CNc2ncnc(N)c2[N+](=O)[O-])cc1,7.8,i,i,i,i,i,i
CN(Cc1ccccc1F)c1nc(-c2cccnc2)nc2ccccc12,i,i,i,i,i,i,nt
